Molecules are shown by their SMILES.

This passage reports Cmax and inhibition results from ChEMBL document CHEMBL4118098, “Discovery of DS28120313 as a potent orally active hepcidin production inhibitor: Design and optimization of novel 4,6-disubstituted indazole derivatives” (Bioorg Med Chem Lett, 2017).

The nature of data set [1]: Cmax in C57BL/6J mouse at 30 mg/kg, po by LC-MS/MS analysis. Format: ADME, organism-based. Further details: dose 30 mg/kg, route oral. Conditions: in vivo. The method, boiled down: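 C57BL/6J mice received a single oral dose of 30 mg/kg as a suspension in 0.5% methylcellulose. Plasma Cmax and AUC are reported as the average of two animals.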
Data set [2] deals with MAP kinase-activated protein kinase 2 (Homo sapiens) (UniProt P49137). Put plainly: Inhibition of MAPKAPK2 (unknown origin) at 0.164 uM relative to control.
Data set [3] deals with Ribosomal protein S6 kinase alpha-1 (Homo sapiens) (UniProt Q15418). Description: Inhibition of RSK1 (unknown origin) at 0.164 uM relative to control.
In data set [4] the target is Mitogen-activated protein kinase 3 (Homo sapiens) (UniProt P27361). Put plainly: Inhibition of Erk1 (unknown origin) at 0.164 uM relative to control.
Data set [5] concerns the target Serine/threonine-protein kinase D2 (Homo sapiens) (UniProt Q9BZL6). Put plainly: Inhibition of PKD2 (unknown origin) at 0.164 uM relative to control.
In data set [6] the target is Serine/threonine-protein kinase MARK2 (Homo sapiens) (UniProt Q7KZI7). Description: Inhibition of MARK2 (unknown origin) at 0.164 uM relative to control.
Sequence of Serine/threonine-protein kinase MARK2 (Homo sapiens) (Q7KZI7 whole entry): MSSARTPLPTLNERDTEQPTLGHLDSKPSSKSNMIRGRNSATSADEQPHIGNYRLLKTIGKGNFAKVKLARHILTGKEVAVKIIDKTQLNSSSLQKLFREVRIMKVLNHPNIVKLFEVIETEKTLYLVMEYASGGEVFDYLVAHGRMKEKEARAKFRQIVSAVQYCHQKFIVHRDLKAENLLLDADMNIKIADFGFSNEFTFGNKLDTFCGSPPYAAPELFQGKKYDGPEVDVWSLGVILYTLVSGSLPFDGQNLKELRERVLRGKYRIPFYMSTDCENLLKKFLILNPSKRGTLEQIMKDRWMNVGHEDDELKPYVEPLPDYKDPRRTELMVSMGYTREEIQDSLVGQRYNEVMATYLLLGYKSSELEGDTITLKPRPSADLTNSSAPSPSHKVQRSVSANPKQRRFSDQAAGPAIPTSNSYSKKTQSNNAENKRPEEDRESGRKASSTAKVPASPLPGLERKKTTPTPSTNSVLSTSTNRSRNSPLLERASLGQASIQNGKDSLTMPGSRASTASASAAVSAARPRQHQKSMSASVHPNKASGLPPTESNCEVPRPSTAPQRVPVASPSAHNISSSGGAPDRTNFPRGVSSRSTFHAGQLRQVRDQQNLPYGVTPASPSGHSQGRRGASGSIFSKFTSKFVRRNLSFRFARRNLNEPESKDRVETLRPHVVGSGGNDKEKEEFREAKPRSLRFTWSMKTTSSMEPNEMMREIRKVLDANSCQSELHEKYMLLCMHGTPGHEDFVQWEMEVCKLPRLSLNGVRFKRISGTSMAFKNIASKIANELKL
The target of data set [7] is Ephrin type-A receptor 2 (Homo sapiens) (UniProt P29317). Description: Inhibition of EPHA2 (unknown origin) at 0.164 uM relative to control.
Data set [8] deals with Cyclin-dependent kinase 2 (Homo sapiens) (UniProt P24941). Put plainly: Inhibition of CDK2 (unknown origin) at 0.164 uM relative to control.
The target of data set [9] is Epidermal growth factor receptor (Homo sapiens) (UniProt P00533). Description: Inhibition of EGFR (unknown origin) at 0.164 uM relative to control.
For data set [10], the target named is Tyrosine-protein kinase Fgr (Homo sapiens) (UniProt P09769). Description: Inhibition of FGR (unknown origin) at 0.164 uM relative to control.
The target in data set [11] is Vascular endothelial growth factor receptor 1 (Homo sapiens) (UniProt P17948). Put plainly: Inhibition of FLT1 (unknown origin) at 0.164 uM relative to control.
Sequence of Vascular endothelial growth factor receptor 1 (Homo sapiens) (P17948 whole entry): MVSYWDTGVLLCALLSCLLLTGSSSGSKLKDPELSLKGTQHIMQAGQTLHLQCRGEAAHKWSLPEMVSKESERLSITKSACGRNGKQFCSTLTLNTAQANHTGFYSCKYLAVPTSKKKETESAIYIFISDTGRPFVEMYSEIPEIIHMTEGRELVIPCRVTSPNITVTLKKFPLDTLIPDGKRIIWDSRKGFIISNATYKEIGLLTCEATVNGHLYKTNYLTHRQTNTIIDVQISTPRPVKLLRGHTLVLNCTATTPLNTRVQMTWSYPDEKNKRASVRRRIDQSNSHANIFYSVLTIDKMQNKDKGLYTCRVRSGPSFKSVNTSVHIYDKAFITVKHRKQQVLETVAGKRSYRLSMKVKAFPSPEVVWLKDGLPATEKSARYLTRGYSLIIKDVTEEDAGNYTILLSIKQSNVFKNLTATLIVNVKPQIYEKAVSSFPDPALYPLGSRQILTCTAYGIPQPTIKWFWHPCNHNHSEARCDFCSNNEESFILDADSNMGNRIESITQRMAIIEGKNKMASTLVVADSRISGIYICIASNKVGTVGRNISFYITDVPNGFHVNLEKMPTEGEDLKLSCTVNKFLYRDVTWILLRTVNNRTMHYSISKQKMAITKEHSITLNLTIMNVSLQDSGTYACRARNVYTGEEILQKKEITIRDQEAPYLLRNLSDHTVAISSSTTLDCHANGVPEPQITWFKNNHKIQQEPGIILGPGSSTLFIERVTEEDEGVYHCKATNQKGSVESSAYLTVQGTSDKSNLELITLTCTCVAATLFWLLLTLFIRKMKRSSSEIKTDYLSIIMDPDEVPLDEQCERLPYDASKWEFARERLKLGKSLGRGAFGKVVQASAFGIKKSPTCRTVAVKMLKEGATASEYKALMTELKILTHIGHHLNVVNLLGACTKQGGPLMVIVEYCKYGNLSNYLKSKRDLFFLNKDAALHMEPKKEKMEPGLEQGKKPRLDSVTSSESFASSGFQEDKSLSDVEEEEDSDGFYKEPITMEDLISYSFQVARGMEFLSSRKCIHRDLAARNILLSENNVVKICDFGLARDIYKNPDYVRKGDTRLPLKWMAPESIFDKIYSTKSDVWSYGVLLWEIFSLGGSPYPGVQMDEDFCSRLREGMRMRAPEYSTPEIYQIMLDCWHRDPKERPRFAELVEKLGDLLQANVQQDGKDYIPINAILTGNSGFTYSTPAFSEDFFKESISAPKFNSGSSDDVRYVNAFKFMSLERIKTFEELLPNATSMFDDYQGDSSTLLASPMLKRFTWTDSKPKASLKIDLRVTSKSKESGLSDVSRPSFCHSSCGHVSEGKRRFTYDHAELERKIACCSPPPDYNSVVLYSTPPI
The target of data set [12] is Tyrosine-protein kinase Yes (Homo sapiens) (UniProt P07947). Description: Inhibition of Yes (unknown origin) at 0.164 uM relative to control.
The target of data set [13] is Serine/threonine-protein kinase PAK 3 (Homo sapiens) (UniProt O75914). Put plainly: Inhibition of PAK3 (unknown origin) at 0.164 uM relative to control.
Sequence of Serine/threonine-protein kinase PAK 3 (Homo sapiens) (O75914 whole entry, looked up): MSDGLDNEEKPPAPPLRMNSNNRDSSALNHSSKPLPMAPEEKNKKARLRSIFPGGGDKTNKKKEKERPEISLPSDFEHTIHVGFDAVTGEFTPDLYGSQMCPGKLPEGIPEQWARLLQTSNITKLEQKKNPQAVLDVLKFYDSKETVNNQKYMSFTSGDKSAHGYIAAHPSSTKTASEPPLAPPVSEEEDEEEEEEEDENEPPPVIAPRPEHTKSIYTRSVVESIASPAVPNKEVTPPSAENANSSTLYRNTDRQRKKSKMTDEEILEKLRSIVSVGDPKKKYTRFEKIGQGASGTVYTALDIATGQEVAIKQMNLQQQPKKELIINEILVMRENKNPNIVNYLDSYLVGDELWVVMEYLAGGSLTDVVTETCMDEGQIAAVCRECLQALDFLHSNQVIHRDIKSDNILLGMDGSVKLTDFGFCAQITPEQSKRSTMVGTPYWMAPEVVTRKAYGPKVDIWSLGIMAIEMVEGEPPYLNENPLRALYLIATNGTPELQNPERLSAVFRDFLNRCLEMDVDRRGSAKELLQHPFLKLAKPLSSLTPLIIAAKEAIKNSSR
Data set [14] deals with Serine/threonine-protein kinase PAK 5 (Homo sapiens) (UniProt Q9P286). Put plainly: Inhibition of PAK5/PAK7 (unknown origin) at 0.164 uM relative to control.
The subject of data set [15] is Receptor-type tyrosine-protein kinase FLT3 (Homo sapiens), P36888 [D835Y]. Put plainly: Inhibition of Flt3 D835Y mutant (unknown origin) at 0.164 uM relative to control.
Data set [16] addresses Mitogen-activated protein kinase 1 (Homo sapiens) (UniProt P28482). Description: Inhibition of Erk2 (unknown origin) at 0.45 uM relative to control.
For data set [17], the target named is RAC-beta serine/threonine-protein kinase (Homo sapiens) (UniProt P31751). Put plainly: Inhibition of AKT2 (unknown origin) at 0.45 uM relative to control.
The target of data set [18] is RAC-alpha serine/threonine-protein kinase (Homo sapiens) (UniProt P31749). Description: Inhibition of AKT1 (unknown origin) at 0.45 uM relative to control.
In data set [19] the target is Serine/threonine-protein kinase Chk2 (Homo sapiens) (UniProt O96017). Put plainly: Inhibition of CHK2 (unknown origin) at 0.19 uM relative to control.
Sequence of Serine/threonine-protein kinase Chk2 (Homo sapiens) (O96017 whole entry): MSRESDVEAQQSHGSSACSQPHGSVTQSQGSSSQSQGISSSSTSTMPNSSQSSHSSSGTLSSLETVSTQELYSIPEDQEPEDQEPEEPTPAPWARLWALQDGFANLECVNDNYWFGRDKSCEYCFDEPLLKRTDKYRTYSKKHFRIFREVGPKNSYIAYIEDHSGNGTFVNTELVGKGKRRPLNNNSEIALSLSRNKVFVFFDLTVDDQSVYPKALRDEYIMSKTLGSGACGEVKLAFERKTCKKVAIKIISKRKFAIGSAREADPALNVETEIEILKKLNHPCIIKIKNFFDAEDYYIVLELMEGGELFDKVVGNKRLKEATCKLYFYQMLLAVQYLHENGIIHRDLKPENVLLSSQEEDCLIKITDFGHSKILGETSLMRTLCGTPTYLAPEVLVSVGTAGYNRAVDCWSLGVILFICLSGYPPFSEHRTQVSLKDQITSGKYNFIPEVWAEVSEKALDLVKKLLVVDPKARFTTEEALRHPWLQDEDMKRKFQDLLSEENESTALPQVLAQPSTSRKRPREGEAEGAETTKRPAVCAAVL
The species named for another data set is Homo sapiens. Put plainly: Inhibition of PKA (unknown origin) at 0.19 uM relative to control.
For data set [20], the target named is Aurora kinase B (Homo sapiens) (UniProt Q96GD4). Description: Inhibition of AurB (unknown origin) at 0.19 uM relative to control.
The target in data set [21] is Ephrin type-A receptor 4 (Homo sapiens) (UniProt P54764). Put plainly: Inhibition of EPHA4 (unknown origin) at 0.19 uM relative to control.
Data set [22] has as its target Rho-associated protein kinase 1 (Homo sapiens) (UniProt Q13464). Description: Inhibition of ROCK1 (unknown origin) at 0.19 uM relative to control.
Data set [23] deals with Tyrosine-protein kinase ABL1 (Homo sapiens), P00519 [Q252H]. Description: Inhibition of Abl Q252H mutant (unknown origin) at 0.19 uM relative to control.
Data set [24] deals with MAP kinase-activated protein kinase 3 (Homo sapiens) (UniProt Q16644). Description: Inhibition of MAPKAPK3 (unknown origin) at 0.19 uM relative to control.
Sequence of MAP kinase-activated protein kinase 3 (Homo sapiens) (Q16644 whole entry, looked up): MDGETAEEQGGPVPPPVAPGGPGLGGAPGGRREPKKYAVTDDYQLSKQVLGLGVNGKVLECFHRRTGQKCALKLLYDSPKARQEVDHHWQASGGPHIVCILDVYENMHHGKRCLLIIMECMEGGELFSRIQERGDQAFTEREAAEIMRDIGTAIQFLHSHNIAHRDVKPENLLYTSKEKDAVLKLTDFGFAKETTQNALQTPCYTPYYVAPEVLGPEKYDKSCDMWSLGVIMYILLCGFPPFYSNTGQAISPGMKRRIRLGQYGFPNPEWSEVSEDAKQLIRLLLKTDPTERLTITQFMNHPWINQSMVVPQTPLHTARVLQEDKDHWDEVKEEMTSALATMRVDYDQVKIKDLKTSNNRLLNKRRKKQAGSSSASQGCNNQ
For data set [25], the system named is Tyrosine-protein kinase ABL1 (Homo sapiens), P00519 [H396P]. Description: Inhibition of Abl H396P mutant (unknown origin) at 0.19 uM relative to control.
Data set [26] concerns the target Tyrosine-protein kinase Fer (Homo sapiens) (UniProt P16591). Put plainly: Inhibition of Fer (unknown origin) at 0.19 uM relative to control.
The target of data set [27] is T1, Serine/threonine-protein kinase DCLK1 (Homo sapiens) (UniProt O15075).
T1 sequence (whole entry): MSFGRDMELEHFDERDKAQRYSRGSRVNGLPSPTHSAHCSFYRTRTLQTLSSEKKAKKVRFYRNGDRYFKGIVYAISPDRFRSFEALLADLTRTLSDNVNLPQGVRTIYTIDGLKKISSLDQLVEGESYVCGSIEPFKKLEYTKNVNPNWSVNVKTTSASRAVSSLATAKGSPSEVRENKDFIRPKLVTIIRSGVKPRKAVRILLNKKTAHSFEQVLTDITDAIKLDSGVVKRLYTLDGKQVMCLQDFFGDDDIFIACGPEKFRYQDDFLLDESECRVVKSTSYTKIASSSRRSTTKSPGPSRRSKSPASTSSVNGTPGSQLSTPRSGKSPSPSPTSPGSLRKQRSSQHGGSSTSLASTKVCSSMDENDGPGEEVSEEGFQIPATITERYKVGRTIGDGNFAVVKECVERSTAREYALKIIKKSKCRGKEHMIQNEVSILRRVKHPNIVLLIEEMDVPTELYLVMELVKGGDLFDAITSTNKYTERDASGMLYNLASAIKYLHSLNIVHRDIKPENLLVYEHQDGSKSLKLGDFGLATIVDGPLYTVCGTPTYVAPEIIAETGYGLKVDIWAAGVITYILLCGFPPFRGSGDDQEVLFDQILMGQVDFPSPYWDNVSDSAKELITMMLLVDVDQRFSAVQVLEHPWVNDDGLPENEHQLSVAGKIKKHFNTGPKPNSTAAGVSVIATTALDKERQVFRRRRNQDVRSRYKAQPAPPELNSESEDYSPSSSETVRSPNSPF
Description: Inhibition of DCAMKL1 (unknown origin) at 0.19 uM relative to control.

Data set [28] addresses ALK tyrosine kinase receptor (Homo sapiens) (UniProt Q9UM73). Put plainly: Inhibition of ALK (unknown origin) at 0.19 uM relative to control.

Sequence of Tyrosine-protein kinase Fer (Homo sapiens) (P16591 whole entry, looked up): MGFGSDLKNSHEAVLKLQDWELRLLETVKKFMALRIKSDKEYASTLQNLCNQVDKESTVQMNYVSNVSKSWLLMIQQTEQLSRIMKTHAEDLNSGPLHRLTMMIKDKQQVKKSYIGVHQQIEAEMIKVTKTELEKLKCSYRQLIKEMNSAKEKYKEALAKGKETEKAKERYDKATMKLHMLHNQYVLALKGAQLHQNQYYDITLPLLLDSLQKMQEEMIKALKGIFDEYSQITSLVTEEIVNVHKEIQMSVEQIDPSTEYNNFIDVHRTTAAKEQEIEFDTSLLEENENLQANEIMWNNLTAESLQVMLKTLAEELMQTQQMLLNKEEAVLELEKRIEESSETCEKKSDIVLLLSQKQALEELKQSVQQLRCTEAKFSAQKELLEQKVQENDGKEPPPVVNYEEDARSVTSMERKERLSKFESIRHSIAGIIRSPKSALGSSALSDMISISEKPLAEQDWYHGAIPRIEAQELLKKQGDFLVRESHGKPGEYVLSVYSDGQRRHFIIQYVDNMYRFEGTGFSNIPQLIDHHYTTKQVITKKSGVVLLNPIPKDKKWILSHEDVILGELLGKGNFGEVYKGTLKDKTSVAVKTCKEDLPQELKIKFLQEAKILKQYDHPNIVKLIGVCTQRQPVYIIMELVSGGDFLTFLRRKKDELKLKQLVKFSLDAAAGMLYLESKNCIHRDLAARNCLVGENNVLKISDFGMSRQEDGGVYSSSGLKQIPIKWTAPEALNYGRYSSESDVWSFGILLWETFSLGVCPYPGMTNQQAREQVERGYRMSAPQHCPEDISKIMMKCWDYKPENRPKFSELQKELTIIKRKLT
Sequence of Mitogen-activated protein kinase 1 (Homo sapiens) (P28482 whole entry): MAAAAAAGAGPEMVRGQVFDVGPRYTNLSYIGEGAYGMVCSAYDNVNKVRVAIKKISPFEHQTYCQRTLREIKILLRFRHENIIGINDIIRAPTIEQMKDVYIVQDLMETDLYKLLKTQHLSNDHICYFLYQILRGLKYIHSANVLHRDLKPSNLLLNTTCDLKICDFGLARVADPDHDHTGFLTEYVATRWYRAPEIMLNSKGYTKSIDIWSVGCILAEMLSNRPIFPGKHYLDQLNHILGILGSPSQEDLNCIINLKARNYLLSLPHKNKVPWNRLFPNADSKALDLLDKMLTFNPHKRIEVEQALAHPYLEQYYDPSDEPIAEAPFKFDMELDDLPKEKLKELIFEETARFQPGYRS

Consider `COC(=O)Nc1cc(-c2c(C3CC3)n[nH]c2C)cc2[nH]ncc12`, for which, in data set [1], the concentration peaked (Cmax) at 4940 ng/mL. Besides, the inhibition (in general, the drop in the measured response relative to a control, in per cent) in data set [2] is 7%; in [3], 17%; in [4], 7%; in [5], 9.3%; in data set [6], -4.7%; in data set [7], -2.3%. Besides, the inhibition was 9% in data set [8]; -2% in [9]; -4.3% in data set [10]; 1.3% in data set [11]; 3% in [12]; -2% in [13]. Moreover, the figures for the inhibition in [14] and in [15] were 5% and 7.3%, respectively.

As to `Cc1n[nH]c(C)c1-c1ccc2c(NC(=O)c3ccc(N4CCN(C)CC4)cc3)n[nH]c2c1`, the inhibition in [16] was -0.3%; in [17], -2%; in data set [18], -1.7%.

`Cc1[nH]nc(C2CC2)c1-c1ccc2c(-c3ccc(N4CCN(C)CC4)nc3)n[nH]c2c1`: the inhibition in data set [19] was 3%; in the data set listed under Homo sapiens, 5.7%; in data set [20], -2.3%; in data set [21], 2%; in data set [22] it was -7.3%; in data set [23] it was 71%. Besides, the inhibition was -1.7% in data set [24]; 86.3% in data set [25]; -2.3% in data set [26]; -1.3% in [27]; 6.7% in data set [28].
